Reference: article PMC9291769 (Chemmedchem, 2021)

Assay: MTT cell viability assay
Format: cell-based, human
Details: human, A375 cells, Cell viability [%] @ 10 μM±SD
Summary of the method: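 A375 cells were kept in high-glucose DMEM with 10% heat-inactivated FBS, 2 mM L-glutamine and pen/strep. Cells were seeded at 0.5×10^5/well and exposed to 10 µM test compound for 48 h at 37 °C, 5% CO₂, then given MTT. Viability = 100(x−y)/(z−y), where x, y and z are absorbance of treated, resting and untreated cells. Mean ± SD, ≥3 experiments in triplicate.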

`O=C(NCc1nnc2ccc(C(F)(F)F)cn12)c1ccc(O)c(Br)c1` [Compound 12, 3‐Bromo‐4‐hydroxy‐N‐((6‐(trifluoromethyl)‐[1,2,4]triazolo[4,3‐a]pyridin‐3‐yl)methyl)benzamide] and `O=C(NCc1nnc2ccc(C(F)(F)F)cn12)c1cc(Br)c(O)cc1O` [Compound 13, 5‐Bromo‐2,4‐dihydroxy‐N‐((6‐(trifluoromethyl)‐[1,2,4]triazolo[4,3‐a]pyridin‐3‐yl)methyl)benzamide] are within error of each other in viability at 48 h, 10 μM: 92 ± 12% for the first, 94 ± 2.8% for the second.

Compared with `Cc1ccc(Br)c(C)c1C(=O)NCc1nnc2ccc(C(F)(F)F)cn12` [Compound 14, 3‐Bromo‐2,6‐dimethyl‐N‐((6‐(trifluoromethyl)‐[1,2,4]triazolo[4,3‐a]pyridin‐3‐yl)methyl)benzamide], `COc1cc(C)c(C(=O)NCc2nnc3ccc(C(F)(F)F)cn23)c(C)c1` [Compound 17, 4‐Methoxy‐2,6‐dimethyl‐N‐((6‐(trifluoromethyl)‐[1,2,4]triazolo[4,3‐a]pyridin‐3‐yl)methyl)benzamide] is lower in viability at 48 h, 10 μM: 100% for the first, 89 ± 9.2% for the second.

`O=C(NCc1nnc2ccc(C(F)(F)F)cn12)c1c(F)ccc(Cl)c1Cl` [Compound 15, 2,3‐Dichloro‐6‐fluoro‐N‐((6‐(trifluoromethyl)‐[1,2,4]triazolo[4,3‐a]pyridin‐3‐yl)methyl)benzamide] and `COc1cc(F)c(C(=O)NCc2nnc3ccc(C(F)(F)F)cn23)c(F)c1` [Compound 16, 2,6‐Difluoro‐4‐methoxy‐N‐((6‐(trifluoromethyl)‐[1,2,4]triazolo[4,3‐a]pyridin‐3‐yl)methyl)benzamide] are the same in viability at 48 h, 10 μM: 100 ± 0.7% for the first, 100 ± 5.2% for the second.

`O=C(NCc1nnc2ccc(C(F)(F)F)cn12)c1cc(-c2ccc(F)cc2)ccc1F` [Compound 18, 4,4′‐Difluoro‐N‐((6‐(trifluoromethyl)‐[1,2,4]triazolo[4,3‐a]pyridin‐3‐yl)methyl)‐[1,1′‐biphenyl]‐3‐carboxamide] and `N#Cc1ccc(-c2ccc(F)c(C(=O)NCc3nnc4ccc(C(F)(F)F)cn34)c2)cc1` [Compound 19, 4′‐Cyano‐4‐fluoro‐N‐((6‐(trifluoromethyl)‐[1,2,4]triazolo[4,3‐a]pyridin‐3‐yl)methyl)‐[1,1′‐biphenyl]‐3‐carboxamide] are within error of each other in viability at 48 h, 10 μM: 88 ± 16.8% for the first, 97 ± 2.1% for the second.

Compared with `Cc1ccccc1-c1ccc(F)c(C(=O)NCc2nnc3ccc(C(F)(F)F)cn23)c1` [Compound 20, 4‐Fluoro‐2′‐methyl‐N‐((6‐(trifluoromethyl)‐[1,2,4]triazolo[4,3‐a]pyridin‐3‐yl)methyl)‐[1,1′‐biphenyl]‐3‐carboxamide], `COc1ccc(-c2ccc(F)c(C(=O)NCc3nnc4ccc(C(F)(F)F)cn34)c2)cc1` [Compound 21, 4‐Fluoro‐4′‐methoxy‐N‐((6‐(trifluoromethyl)‐[1,2,4]triazolo[4,3‐a]pyridin‐3‐yl)methyl)‐[1,1′‐biphenyl]‐3‐carboxamide] is lower in viability at 48 h, 10 μM: 100% for the first, 78 ± 4.2% for the second.

`Cc1ccc(-c2cccc(C(=O)NCc3nnc4ccc(C(F)(F)F)cn34)c2)cc1` [Compound 22, 4′‐Methyl‐N‐((6‐(trifluoromethyl)‐[1,2,4]triazolo[4,3‐a]pyridin‐3‐yl)methyl)‐[1,1′‐biphenyl]‐3‐carboxamide] and `COc1ccc(-c2ccc(F)c(C(=O)NCc3nnc4ccc(Cl)cn34)c2)cc1OC` [Compound 32, N‐((6‐Chloro‐[1,2,4]triazolo[4,3‐a]pyridin‐3‐yl)methyl)‐4‐fluoro‐3′,4′‐dimethoxy‐[1,1′‐biphenyl]‐3‐carboxamide] are within error of each other in viability at 48 h, 10 μM: 93 ± 9.8% for the first, 98 ± 9.3% for the second.

`O=C(NCc1nnc2ccc(Cl)cn12)c1cccc2cn[nH]c12` [Compound 30, N‐((6‐Chloro‐[1,2,4]triazolo[4,3‐a]pyridin‐3‐yl)methyl)‐1H‐indazole‐7‐carboxamide] and `O=C(NCc1nnc2ccccn12)c1cccc2cn[nH]c12` [Compound 42, N‐([1,2,4]Triazolo[4,3‐a]pyridin‐3‐ylmethyl)‐1H‐indazole‐7‐carboxamide] are within error of each other in viability at 48 h, 10 μM: 98 ± 7.4% for the first, 100% for the second.

For `O=C(NCc1cccc2ccccc12)c1cccc2cn[nH]c12` [Compound 44, N‐(Naphthalen‐1‐ylmethyl)‐1H‐indazole‐7‐carboxamide], the viability at 48 h, 10 μM was 99 ± 1%.
